Blank lines part the entries; values can stand above or below the molecule they belong to. Active and inactive are the calls of the source.
Assays:
[1] = test system: HeLa; experiment: Induction of apoptosis in human HeLa cells assessed as late apoptotic cells at 5 uM after 48 hrs by Annexin V-FITC/propidium iodide staining-based flow cytometric analysis (reference value: 15%); format: functional
[2] = test system: HeLa; experiment: Induction of apoptosis in human HeLa cells assessed as viable cells at 5 uM after 48 hrs by Annexin V-FITC/propidium iodide staining-based flow cytometric analysis (reference value: 74%); format: functional; conditions: read-out: Activity
[3] = test system: HeLa; experiment: Induction of apoptosis in human HeLa cells assessed as increase in cleaved caspase-3 levels at 5 uM after 24 hrs by Western blot analysis; format: functional, cell-based
Procedure, shortened: (§1)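 Treated cells lysed in ice-cold Tris-HCl pH 7.5/NaCl/NP-40 buffer with protease inhibitors. Equal protein separated by SDS-PAGE and transferred to nitrocellulose. Blocked in 5% milk in PBST, primary antibodies overnight at 4 °C, secondary 1 h at room temperature, infrared imaging. β-actin probed alongside.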

[4] = test system: HeLa; experiment: Induction of apoptosis in human HeLa cells assessed as chromatin condensation at 5 uM after 48 hrs by DAPI staining-based fluorescence microscopic analysis; format: functional, cell-based
Procedure, shortened: (§2)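 Cells fixed in 5% paraformaldehyde and permeabilized with 0.1% Triton X-100 in PBS. Stained 10 min with DAPI (1 µg/mL) and examined by fluorescence microscopy. Nuclei with chromatin condensation and fragmentation scored apoptotic.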

[5] = test system: HeLa; experiment: Induction of apoptosis in human HeLa cells assessed as increase in Bax levels at 5 uM after 24 hrs by Western blot analysis; format: functional, cell-based; procedure, shortened: as §1
[6] = (§3) Inhibition of human TERT promoter activity expressed in human HeLa cells after 24 hrs by luciferase reporter gene assay; format: cell-based
Procedure, shortened: (§4)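 HeLa cells co-transfected with hTERT promoter–luciferase (P-3996) or pGL2 vector plus pCMV-β-gal. Replated at 5×10^3/well, then treated 24 h in DMEM with 3% FBS at 1–16 µM. Luciferase normalized to β-galactosidase and expressed as fold of 0.1% DMSO control. Three repeats.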

[7] = test system: HeLa; experiment: Induction of apoptosis in human HeLa cells assessed as cell shrinkage at 5 uM after 48 hrs by DAPI staining-based fluorescence microscopic analysis; format: functional; procedure, shortened: as §2
[8] = test system: HeLa; experiment: Induction of apoptosis in human HeLa cells assessed as necrotic cells at 5 uM after 48 hrs by Annexin V-FITC/propidium iodide staining-based flow cytometric analysis (reference value: 1.5%); format: functional
[9] = test system: HeLa; experiment: Induction of apoptosis in human HeLa cells assessed as increase in cleaved caspase-9 levels at 5 uM after 24 hrs by Western blot analysis; format: functional, cell-based; procedure, shortened: as §1
[10] = test system: HeLa; experiment: Antiproliferative activity against human HeLa cells at 5 uM by MTT assay; format: functional, cell-based; conditions: TDE = time-dependent effect
Procedure, shortened: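 HeLa cells seeded 5,000/well in triplicate, exposed to 5 µM for 24 or 48 h. MTT added at 0.5 mg/ml final for 4 h at 37 °C in the dark. Formazan dissolved in DMSO and read at 570 nm. Three independent experiments.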

[11] = test system: HeLa; experiment: Induction of apoptosis in human HeLa cells assessed as early apoptotic cells at 5 uM after 48 hrs by Annexin V-FITC/propidium iodide staining-based flow cytometric analysis (reference value: 9.5%); format: functional
[12] = test system: HeLa; experiment: Induction of apoptosis in human HeLa cells assessed as decrease in Bcl-2 levels at 5 uM after 24 hrs by Western blot analysis; format: functional, cell-based; procedure, shortened: as §1
[13] = test system: HeLa; experiment: Inhibition of colony formation in human HeLa cells at 5 uM after 3 weeks; format: functional, cell-based
Procedure, shortened: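 HeLa cells treated with 5 µM and grown 3 weeks. Colonies photographed and colony-formation efficiency quantified.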

[14] = test system: L02; experiment: Antiproliferative activity against human LO2 cells at 1 to 16 uM after 48 hrs by MTT assay; format: cell-based; conditions: l02, 48 h
Procedure, shortened: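 L02 cells given 1, 2, 4, 8 and 16 µM for 48 h. Seeded 5,000/well in triplicate. MTT 0.5 mg/ml final, 4 h at 37 °C in the dark, DMSO solubilization, absorbance at 570 nm. Three independent experiments. IC50 from probit regression of relative absorbance.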

[15] = test system: HeLa; experiment: Inhibition of TERT promoter activity in human HeLa cells assessed as decrease in relative length of telomeres treated up to 22 generations by Q-PCR analysis; format: cell-based
Procedure, shortened: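 HeLa cells cultured with compound or DMSO for 22 generations. Telomere length measured by qPCR as telomere/36B4 single-copy gene (T/S) ratio relative to a reference DNA. Samples run in duplicate, threshold 0.5.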

[16] = test system: HeLa; experiment: as §3; format: cell-based; procedure, shortened: as §4

SMILES: COc1ccc(-c2cccc3c2/C(=N/O)C(=O)N3Cc2ccc(Cl)cc2)cc1
EC50 [6]: 12 µM

SMILES: O=C1/C(=N\O)c2c(Cl)cccc2N1Cc1ccc(Cl)cc1
EC50 [6]: 13 µM

SMILES: O=C1/C(=N\O)c2c(I)cccc2N1Cc1ccc(Cl)cc1
EC50 [6]: 14 µM
inhibition [16]: Dose-dependent effect

Molecules with a lower EC50 [6], results first:

EC50 [6]: 6 µM
SMILES: O=C1/C(=N\O)c2c(Br)cccc2N1Cc1ccc(Cl)cc1

EC50 [6]: 5 µM
SMILES: O=C1/C(=N\O)c2c(-c3ccc(C(F)(F)F)cc3)cccc2N1Cc1ccc(Cl)cc1
Activity [1]: 29.1%
viability at 5 µM [2]: 38%
Activity [3]: Active
Activity [4]: Active
Activity [5]: Active
Activity [7]: Active
Activity [8]: 2.2%
Activity [9]: Active
Activity [10]: Tde
Activity [11]: 30.6%
Activity [12]: Active
inhibition [13]: Active
Activity [14]: Non-Toxic
inhibition [15]: Active

— ChEMBL document CHEMBL4145477, “Inhibitor of the human telomerase reverse trancriptase (hTERT) gene promoter induces cell apoptosis via a mitochondrial-dependent pathway” (Eur J Med Chem, 2018)
